Among the data in ChEMBL document CHEMBL5030510, “Designed β-Hairpins Inhibit LDH5 Oligomerization and Enzymatic Activity” (J Med Chem, 2021) are IC50 and Activity values, retold here.

Active and inactive are the calls of the source. The calls are words filed in the database; no cut-off is given here. Where a SMILES comes first, the peptide text is derived from it. Bridges are numbered along the chain shown (N, C = ends).

As a reminder, the IC50 is the concentration needed to halve the response being measured.

One experiment addresses T1, L-lactate dehydrogenase A chain (Homo sapiens, UniProt P00338). As to the kind of experiment: Inhibition of recombinant full length N-terminal His-tagged human LDHA expressed in Escherichia coli using pyruvate as substrate and NADH as cofactor incubated for 2 hrs by fluorescence assay. The procedure, abridged:
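Reassociation activity assay: 900 nM LDHA stock in phosphate pH 7.4/EDTA/0.05% BSA, acidified 2 min with glycine pH 2.5/BSA. Peptide added in 0.25 M phosphate pH 7.6 and incubated 2 h at RT. Aliquot diluted, then pyruvate (3 mM final) and NADH (0.3 mM final) added. IC50 from dose-response fit.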
For `CC[C@H](C)[C@@H]1NC(=O)CNC(=O)[C@H](CCCNC(=N)N)NC(=O)[C@H](Cc2ccc(O)cc2)NC(=O)[C@@H]2CSSC[C@H](NC1=O)C(=O)N[C@@H](Cc1ccc(O)cc1)C(=O)N[C@@H](CCCNC(=N)N)C(=O)N[C@@H](CCCNC(=N)N)C(=O)N[C@H](C(=O)N[C@@H](CCCNC(=N)N)C(=O)NCC(=O)O)CSSC[C@H](NC(=O)[C@H](Cc1c[nH]c3ccccc13)NC(=O)[C@@H](N)CCCCN)C(=O)N[C@@H](Cc1ccccc1)C(=O)N[C@@H](CCCNC(=N)N)C(=O)N[C@@H](C(C)C)C(=O)N2`, the half-maximal inhibitory concentration (IC50) was 29.1 µM.
Still for that read-out and setting: next, `CC(C)C[C@@H]1NC(=O)[C@H](CCCNC(=N)N)NC(=O)[C@H](CCCNC(=N)N)NC(=O)[C@@H](NC(=O)CN)CSSC[C@@H](C(=O)N[C@@H](CCCNC(=N)N)C(=O)NCC(=O)N[C@@H](CCCNC(=N)N)C(=O)O)NC(=O)[C@H](Cc2ccc(O)cc2)NC(=O)[C@H]([C@@H](C)O)NC(=O)[C@H](C(C)C)NC(=O)[C@@H]2CSSC[C@H](NC1=O)C(=O)N[C@@H](Cc1ccc(O)cc1)C(=O)N[C@@H](CCCCN)C(=O)N[C@@H](CCC(N)=O)C(=O)N[C@@H](CCCNC(=N)N)C(=O)N2`: 36.6 µM; `CC(C)C[C@@H]1NC(=O)[C@H](CCCNC(=N)N)NC(=O)[C@H](CCCNC(=N)N)NC(=O)[C@@H](NC(=O)CN)CSSC[C@@H](C(=O)N[C@@H](CCCNC(=N)N)C(=O)NCC(=O)N[C@@H](CCCNC(=N)N)C(=O)O)NC(=O)[C@H](C(C)C)NC(=O)[C@H]([C@@H](C)O)NC(=O)[C@H](Cc2ccccc2)NC(=O)[C@@H]2CSSC[C@H](NC1=O)C(=O)N[C@@H](Cc1ccc(O)cc1)C(=O)N[C@@H](CCCCN)C(=O)N[C@@H](CCC(N)=O)C(=O)N[C@@H](CCCNC(=N)N)C(=O)N2`: 24 µM.
In the case of `CC(C)C[C@@H]1NC(=O)[C@H](CCCNC(=N)N)NC(=O)[C@H](CCCNC(=N)N)NC(=O)[C@@H](NC(=O)CN)CSSC[C@@H](C(=O)N[C@@H](CCCNC(=N)N)C(=O)NCC(=O)N[C@@H](CCCNC(=N)N)C(=O)O)NC(=O)[C@H](C(C)C)NC(=O)[C@H]([C@@H](C)O)NC(=O)[C@H](Cc2ccccc2)NC(=O)[C@@H]2CSSC[C@H](NC1=O)C(=O)N[C@@H](Cc1c[nH]c3ccccc13)C(=O)N[C@@H](Cc1ccccc1)C(=O)N[C@@H](CCCNC(=N)N)C(=O)N[C@@H](Cc1ccc(O)cc1)C(=O)N2`, the 50% inhibitory concentration (IC50) was 4.5 µM.
With `CC[C@H](C)[C@@H]1NC(=O)CNC(=O)[C@H](CCCNC(=N)N)NC(=O)[C@H](Cc2ccc(O)cc2)NC(=O)[C@@H]2CSSC[C@H](NC1=O)C(=O)N[C@@H](C(C)C)C(=O)N[C@@H]([C@@H](C)O)C(=O)N[C@@H](Cc1ccc(O)cc1)C(=O)N[C@H](C(=O)N[C@@H](CCCNC(=N)N)C(=O)NCC(=O)N[C@@H](CCCNC(=N)N)C(=O)O)CSSC[C@H](NC(=O)CN)C(=O)N[C@@H](CCCNC(=N)N)C(=O)N[C@@H](CCCNC(=N)N)C(=O)N[C@@H](CC(C)C)C(=O)N2` (H-GCRRLCYRGICVTYCRGR-OH; disulfide 2-15, 6-11), the concentration for half-maximal inhibition (IC50) turned out to be 24.8 µM.
Same read-out and setting: next, `CC(C)C[C@@H]1NC(=O)[C@H](CCCNC(=N)N)NC(=O)[C@H](CCCNC(=N)N)NC(=O)[C@@H](NC(=O)CN)CSSC[C@@H](C(=O)N[C@@H](CCCNC(=N)N)C(=O)NCC(=O)N[C@@H](CCCNC(=N)N)C(=O)O)NC(=O)[C@H](C(C)C)NC(=O)[C@H]([C@@H](C)O)NC(=O)[C@H](Cc2ccccc2)NC(=O)[C@@H]2CSSC[C@H](NC1=O)C(=O)N[C@@H](CC(=O)O)C(=O)N[C@@H](CCCNC(=N)N)C(=O)N[C@@H](Cc1ccccc1)C(=O)N[C@@H](C)C(=O)N2` (H-GCRRLCDRFACFTVCRGR-OH; disulfide 2-15, 6-11): greater than 40 µM.
Same read-out and setting: with `CC(=O)NCC(=O)N[C@@H](CC(N)=O)C(=O)N[C@@H](Cc1ccc(O)cc1)C(=O)N[C@H](C(=O)N[C@@H](Cc1c[nH]c2ccccc12)C(=O)N[C@@H](CC(C)C)C(N)=O)[C@@H](C)O` the figure was greater than 40 µM; with `CC(C)C[C@@H]1NC(=O)[C@H](CCCNC(=N)N)NC(=O)[C@H](CCCNC(=N)N)NC(=O)[C@@H](NC(=O)CN)CSSC[C@@H](C(=O)N[C@@H](CCCNC(=N)N)C(=O)NCC(=O)N[C@@H](CCCNC(=N)N)C(=O)O)NC(=O)[C@H](C(C)C)NC(=O)[C@H]([C@@H](C)O)NC(=O)[C@H](Cc2ccccc2)NC(=O)[C@@H]2CSSC[C@H](NC1=O)C(=O)N[C@@H]([C@@H](C)O)C(=O)NCC(=O)N[C@@H](CCC(N)=O)C(=O)N[C@@H](CCCNC(=N)N)C(=O)N2`, greater than 40 µM; with `CC(=O)N1CCC[C@H]1C(=O)N[C@H](C(=O)N[C@@H](CCC(N)=O)C(=O)N[C@@H](CCCNC(=N)N)C(=O)N[C@H](C(=O)NCC(N)=O)[C@@H](C)O)C(C)C`, greater than 40 µM.
On the same count and under the same terms, with `CC(C)C[C@@H]1NC(=O)[C@H](CCCNC(=N)N)NC(=O)[C@H](CCCNC(=N)N)NC(=O)[C@@H](NC(=O)CN)CSSC[C@@H](C(=O)N[C@@H](CCCNC(=N)N)C(=O)NCC(=O)N[C@@H](CCCNC(=N)N)C(=O)O)NC(=O)[C@H](C(C)C)NC(=O)[C@H](CCC(N)=O)NC(=O)[C@H](CCCNC(=N)N)NC(=O)[C@@H]2CSSC[C@H](NC1=O)C(=O)N[C@@H](Cc1ccc(O)cc1)C(=O)N[C@@H](CCCCN)C(=O)N[C@@H](CCC(N)=O)C(=O)NCC(=O)N2` the figure was 41.4 µM.
For `CC(C)C[C@@H]1NC(=O)[C@H](CCCNC(=N)N)NC(=O)[C@H](CCCNC(=N)N)NC(=O)[C@@H](NC(=O)CN)CSSC[C@@H](C(=O)N[C@@H](CCCNC(=N)N)C(=O)NCC(=O)N[C@@H](CCCNC(=N)N)C(=O)O)NC(=O)[C@H](C(C)C)NC(=O)[C@H]([C@@H](C)O)NC(=O)[C@H](Cc2ccccc2)NC(=O)[C@@H]2CSSC[C@H](NC1=O)C(=O)N[C@@H](CC(=O)O)C(=O)N[C@@H](CCCNC(=N)N)C(=O)N[C@@H](Cc1ccccc1)C(=O)N[C@@H](Cc1c[nH]c3ccccc13)C(=O)N2`, the IC50 came to 10.4 µM.
The same measure, in the same setting: next, `CC[C@H](C)[C@H](NC(=O)CNC(=O)[C@H](CC(N)=O)NC(=O)[C@H](CCC(N)=O)NC(C)=O)C(=O)N[C@@H](CO)C(=O)N[C@@H](CC(=O)O)C(=O)N[C@@H](CC(C)C)C(=O)N[C@H](C(=O)N[C@@H](CCCCN)C(N)=O)C(C)C`: greater than 40 µM; `CC(C)C[C@@H]1NC(=O)[C@H](CCCNC(=N)N)NC(=O)[C@H](CCCNC(=N)N)NC(=O)[C@@H](NC(=O)CN)CSSC[C@@H](C(=O)N[C@@H](CCCNC(=N)N)C(=O)NCC(=O)N[C@@H](CCCNC(=N)N)C(=O)O)NC(=O)[C@H](C(C)C)NC(=O)[C@H](CC(C)C)NC(=O)[C@H](CC(=O)O)NC(=O)[C@@H]2CSSC[C@H](NC1=O)C(=O)N[C@@H](Cc1ccc(O)cc1)C(=O)N[C@@H](CCCCN)C(=O)N[C@@H](CCC(N)=O)C(=O)N[C@@H](CCCNC(=N)N)C(=O)N2`: 27.3 µM; `CC[C@H](C)[C@@H]1NC(=O)[C@H](Cc2ccc(O)cc2)NC(=O)[C@H](CC(N)=O)NC(=O)[C@@H]2CSSC[C@H](NC(=O)[C@H](CC(C)C)NC(=O)[C@H](CCCNC(=N)N)NC(=O)[C@H](CCCNC(=N)N)NC(=O)[C@@H](NC(=O)CN)CSSC[C@@H](C(=O)N[C@@H](CCCNC(=N)N)C(=O)NCC(=O)N[C@@H](CCCNC(=N)N)C(=O)O)NC1=O)C(=O)N[C@@H](Cc1ccc(O)cc1)C(=O)N[C@@H](CCCCN)C(=O)N[C@@H](CCC(N)=O)C(=O)N[C@@H](CC(C)C)C(=O)N2`: greater than 40 µM.

The next experiment deals with T1, L-lactate dehydrogenase A chain. Nature of the experiment: Binding affinity to recombinant full length N-terminal His-tagged human LDHA expressed in Escherichia coli assessed as reduction in fluorecence recovery measured after 2 hrs by tryptophan fluorescence emission assay. The procedure, abridged: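 Intrinsic Trp fluorescence: 4 µM LDHA (stock) dissociated 2 min in 0.1 M glycine pH 2.5, then peptide added in 0.25 M phosphate pH 7.6, 1 mM EDTA. No-LDHA blank subtracted. Zero set at pH 2.5 and maximum at the pH 2.5→7.4 control. LDH5 final 0.6 µM.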
In the case of `CC[C@H](C)[C@@H]1NC(=O)CNC(=O)[C@H](CCCNC(=N)N)NC(=O)[C@H](Cc2ccc(O)cc2)NC(=O)[C@@H]2CSSC[C@H](NC1=O)C(=O)N[C@@H](C(C)C)C(=O)N[C@@H]([C@@H](C)O)C(=O)N[C@@H](Cc1ccc(O)cc1)C(=O)N[C@H](C(=O)N[C@@H](CCCNC(=N)N)C(=O)NCC(=O)N[C@@H](CCCNC(=N)N)C(=O)O)CSSC[C@H](NC(=O)CN)C(=O)N[C@@H](CCCNC(=N)N)C(=O)N[C@@H](CCCNC(=N)N)C(=O)N[C@@H](CC(C)C)C(=O)N2` (H-GCRRLCYRGICVTYCRGR-OH; disulfide 2-15, 6-11), the Activity entry was “Dose-Dependent Effect”.
Same read-out and setting: with `CC(C)C[C@@H]1NC(=O)[C@H](CCCNC(=N)N)NC(=O)[C@H](CCCNC(=N)N)NC(=O)[C@@H](NC(=O)CN)CSSC[C@@H](C(=O)N[C@@H](CCCNC(=N)N)C(=O)NCC(=O)N[C@@H](CCCNC(=N)N)C(=O)O)NC(=O)[C@H](C(C)C)NC(=O)[C@H]([C@@H](C)O)NC(=O)[C@H](Cc2ccccc2)NC(=O)[C@@H]2CSSC[C@H](NC1=O)C(=O)N[C@@H](CC(=O)O)C(=O)N[C@@H](CCCNC(=N)N)C(=O)N[C@@H](Cc1ccccc1)C(=O)N[C@@H](C)C(=O)N2` (H-GCRRLCDRFACFTVCRGR-OH; disulfide 2-15, 6-11) the entry was “inactive”.
